Compound activity from PubChem BioAssay.
PKA-R1A act: activates the PKA-R1A holoenzyme complex; 0.083% of 340,000 active; P00514+P68181; activation, % at 11.4 µM; PKA-R1A dissociation, Cy5-IP20 fluorescence polarization; scaled: DMSO 0%, 113 µM cGMP 100%; AID 504707;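 active means percent activation above the mean of all tested compounds plus 3 SD, cut at about 19% in these data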;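 further: higher means more PKAc released from R1A so a rise in polarization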
procasp3 activ: activators of human procaspase-3; recombinant procaspase-3 D3A, Ac-DEVD-pNA absorbance 405 nm; activation, % at 8.5 µM; P42574; 0.11% of 330,000 active;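 active means activation above the mean of all tested compounds plus 3 SD, cut at about 21% in these data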;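 further: 0% = DMSO alone and 100% = DMSO wells spiked with extra 5 µM PC-3 D3A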
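Assay system: Procaspase-3 D3A mutant, all three cleavage aspartates alanine. Buffer or medium: Zinc-free HEPES saline buffer with Triton X-100. Times: 1 h compound preincubation, 2 h substrate hydrolysis at 25 °C. Measured by: 405 nm absorbance of p-nitroaniline, reads at 0 and 120 min. Read-out basis: percent activation relative to control range. Replicates: singlicate.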
PKA-R2B act: activates the human PKA-R2B holoenzyme complex; AID 504700; PKA-R2B holoenzyme dissociation, Cy5-IP20 fluorescence polarization; R2B truncated from residue 108, S112A mutant; 0% DMSO only, 100% 113 µM cGMP; activation, % at 11.4 µM; P22694+P31323; 0.079% of 340,000 active;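 active means activation above a cutoff set at the mean over all compounds plus 3 SD, cut at about 18% in these data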;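 further: higher means more holoenzyme dissociation and a rise in polarization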
Target sequence (P31323 whole entry, looked up, other chains not shown, the tested form may be a part): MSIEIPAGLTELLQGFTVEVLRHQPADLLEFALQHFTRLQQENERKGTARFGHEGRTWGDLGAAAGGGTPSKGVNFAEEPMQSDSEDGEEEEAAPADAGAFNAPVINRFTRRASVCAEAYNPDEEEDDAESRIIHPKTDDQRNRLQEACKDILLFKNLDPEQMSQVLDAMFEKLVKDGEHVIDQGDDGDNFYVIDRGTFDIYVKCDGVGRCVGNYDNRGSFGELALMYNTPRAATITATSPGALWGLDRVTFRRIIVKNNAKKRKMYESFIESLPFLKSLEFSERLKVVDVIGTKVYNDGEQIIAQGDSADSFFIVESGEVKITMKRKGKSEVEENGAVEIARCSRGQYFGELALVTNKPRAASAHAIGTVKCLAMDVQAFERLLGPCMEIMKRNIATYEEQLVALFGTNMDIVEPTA
procasp7 counter: counter-screen: procaspase-7 (human) activation; recombinant procaspase-7, Ac-DEVD-pNA absorbance 405 nm; D23A/D198A/D206A triple mutant, cannot self-cleave; scale: DMSO 0, 5 µM enzyme 100; activation, % at 8.5 µM; P55210; 0.093% of 330,000 active; AID 463210;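 active means percent activation above the screen-wide mean plus 3 SD, cut at about 25% in these data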
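Assay system – Uncleavable procaspase-7 mutant enzyme · Quantity – 2 µM procaspase-7 mutant as dispensed · Times – 1 h preincubation, 2 h reaction · Dosing – single nominal 8.5 µM compound dose, 0.8% DMSO final · Buffer or medium – Zinc-free 50 mM HEPES buffer, pH 7.4, with NaCl and Triton X-100 · Detection – Epi-absorbance of released pNA at 405 nm, two timepoints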
PC3 D3A act: activates human procaspase-3, dual activator counter-screen | shares compounds with procasp7 counter | recombinant PC-3 D3A, Ac-DEVD-pNA absorbance 405 nm; aspartates 9, 28, 175 changed to alanine; 100% = enzyme control | activation, % at 8.5 µM | 290 tested, under 10 active;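 active means mean percent activation across triplicates above a set limit taken from the earlier primary procaspase-3 screen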;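 further: 0% = DMSO wells and 100% = DMSO wells with 5 µM added PC-3 D3A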
Procasp7 act: activates human procaspase-7, confirming dual procaspase activators. shares compounds with procasp7 counter. recombinant procaspase-7, Ac-DEVD-pNA absorbance 405 nm; D23A/D198A/D206A mutant that cannot self-cleave. activation, % at 8.5 µM. 290 tested, under 10 active. AID 493115;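 active means mean activation above a set limit carried over from the earlier primary screen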;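 further: 0% = DMSO only and 100% = DMSO with added 5 µM PC-7 enzyme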
The depositor's hits bear a star; · = not tested or not shown. Compounds with a hit are over-represented: about 0.29% of the library has one in this group of screens.

SMILES	PKA-R1A act	procasp3 activ	PKA-R2B act	procasp7 counter	PC3 D3A act	Procasp7 act
O=S1(=O)CCN(Cc2ccc(Cl)c(Cl)c2)CC1	-2	4	7	-12	·	·
Cc1cc(N/N=C/c2ccc(N(C)C)cc2)nc(NCc2ccccc2)n1	·	57*	·	32*	-28	-27
Cc1cccc(/C=C2\CCC(=C3SCCCS3)C2=O)c1	-10	-9	-1	2	·	·
CC(C)OC(=O)CC(=O)CSc1nc2c(cc1C#N)CCCCCC2	2	62*	-7	75*	-29	-27
O=C(NCc1cccc(C(F)(F)F)c1)c1cc(Cl)ccc1Cl	-7	-3	-6	4	·	·
O=c1oc2ccccc2cc1-c1nc2c(s1)CCCC2	0	9	-3	96*	-29	-36
Oc1c(Cl)cc(Cl)cc1/C=N/NC(=S)NC1CC2C=CC1C2 (stereo not given)	-14	43*	-9	40*	-30	-34
COc1ccccc1NC(=O)c1cnc(Nc2ccccc2OC)c2ccccc12	-3	17	-15	31*	-30	-35
Cc1c(CCC(=O)NC2CC2)c(=O)oc2c(C)c(O)ccc12	0	28*	-4	27*	-30	-36
c1ccc(N2CC3CCc4ccccc4C3=N2)cc1 (stereo not given)	-3	39*	-8	72*	-30	-35
CN(C)c1nc(-c2ccccc2)c2cnn(Cc3ccccc3)c2n1	-20	18	2	34*	-29	-36
O=C(O)c1ccc2cc(-c3ccccc3)[nH]c2c1	-3	-4	-5	5	·	·
O=C1CC(O)(c2ccccc2)C(c2ccccc2)=C1c1ccccc1 (stereo not given)	-5	-4	-12	1	·	·
COc1ccc(-c2nnc(CSc3nnc(-c4ccncc4)n3C3CCCCC3)o2)cc1OC	-4	-6	2	11	·	·
CCOC(=O)C1=C(C)NC(=O)NC1c1ccc(NC(C)=O)cc1 (stereo not given)	-12	1	-2	8	·	·
Cc1[nH]c(=O)c(C#N)c(C)c1CCC(=O)N(C)CC(=O)Nc1ccc(Cl)c(Cl)c1	1	-6	4	-5	·	·
O=C(OC1CCN(c2ccc([N+](=O)[O-])cc2)CC1)c1ccccc1	-7	-2	-2	-9	·	·
Cc1c(Cc2ccccc2)c(=O)oc2cc(O)ccc12	-5	25*	-2	27*	-31	-36
Cc1cc(C(=O)Nc2cc(C(C)(C)C)on2)c(C)o1	-3	2	-2	4	·	·
CCS(=O)(=O)C1=NN2C(=N)/C(=C\c3ccc(OS(=O)(=O)c4ccccc4)cc3)C(=O)N=C2S1	-9	2	1	-7	·	·
O/N=C(\c1ccccn1)C1CC1c1ccccc1 (stereo not given)	3	-5	5	11	·	·
O=c1c(O)c(-c2ccc3c(c2)OCO3)oc2ccccc12	4	37*	9	30*	23*	19
O=C(Nc1ccc(Cc2ccncc2)cc1)C1CCC(N2C(=O)C3C4C=CC(C5CC45)C3C2=O)CC1 (stereo not given)	0	-6	-7	30*	2	27*
COc1ccc(C)cc1NC(=O)C1CCN(C(=O)C2CC(=O)N(c3ccc(C)cc3)C2)CC1 (stereo not given)	-14	2	-2	-5	·	·
CC(C)OC(=O)c1sc2nc(-c3ccccc3)ccc2c1N	-3	8	-8	34*	-28	-35
SMILES	PKA-R1A act	procasp3 activ	PKA-R2B act	procasp7 counter	PC3 D3A act	Procasp7 act
Cc1cc(C)cc(NC(=O)CSc2nc3ccccc3nc2N2CCCC2)c1	0	7	-5	39*	-29	-34
Cc1ccc(NC(=O)c2sc3nc(N4CCOCC4)c4c(c3c2N)CC(C)(C)OC4)cc1	-11	-16	8	-28	·	·
C=CC[C@]12C=C(OC)C(=O)C(OC)=C1O[C@@H](c1ccc3c(c1)OCO3)[C@H]2C	-2	12	2	11	·	·
Cc1cc(C(=O)NC(CC(C)C)C(=O)O)cc(C)c1[N+](=O)[O-] (stereo not given)	-11	10	-1	26*	3	1
CCOC(=O)N1CCN(S(=O)(=O)c2cc(OCC)ccc2OCC)CC1	-8	-6	0	-1	·	·
COc1cccc(-c2cc3nc(-c4ccccc4)cc(N4CCC5(CC4)OCCO5)n3n2)c1	10	32*	-8	38*	-30	-37
O=C(NNS(=O)(=O)c1ccc(CCCl)cc1)C(O)(c1ccccc1)c1ccccc1	-3	3	-9	-1	·	·
COc1ccc(OC)c2sc(N3CCCCC3)nc12	-4	-1	-3	28*	5	-2
CCOc1ccc2nc(-c3cc(NC(C)=O)ccc3O)sc2c1	10	5	8	31*	2	-1
CC1(C)CC[C@]2(C(=O)O[C@@H]3OC(CO)[C@@H](O)[C@H](O)[C@H]3O)CC[C@]3(C)C(=CCC4[C@@]5(C)CC[C@H](O[C@@H]6OC(C(=O)O)[C@@H](O)[C@H](O)[C@H]6O)C(C)(C)C5CC[C@]43C)[C@@H]2C1 (stereo not given in full)	11	2	3	8	·	·
COc1ccc(S(=O)(=O)N2CCC(C(=O)NCCC3=CCCCC3)CC2)cc1C	2	-3	1	10	·	·
O=c1oc2cc(O)ccc2c2ccccc12	-9	-3	-16	-4	·	·
Cc1nc(SCc2ccc(F)cc2)n[nH]1	3	-2	-6	7	·	·
O=C(Cn1cnnn1)Nc1cccc([N+](=O)[O-])c1	-1	3	1	2	·	·
CCCn1c(=N)c(S(=O)(=O)c2ccccc2)cc2c(=O)n3ccccc3nc21	-2	-26	-5	42*	-30	-33
Cc1nnc(NC(=O)c2c(-c3ccccc3)noc2C)s1	3	5	1	26*	1	-1
COc1cccc(N(C(=O)c2snc(C(N)=O)c2N)C(C(=O)NCc2ccccc2)c2ccc(O)cc2)c1 (stereo not given)	-14	33*	-10	79*	-4	-11
CCN(CC)c1ccc(/C=N/NC(=O)c2nnn(-c3nonc3N)c2C(C)C)c(O)c1	-12	59*	-16	44*	-30	-35
Cc1cc(C)c(S(=O)(=O)c2ccccc2)c(OC(=O)c2c(Cl)cc(Cl)cc2Cl)n1	-5	-1	-3	26*	2	3
Cc1ccccc1N(C(=O)c1snc(C(N)=O)c1N)C(C(=O)NCc1ccccc1)c1ccc(O)cc1 (stereo not given)	-4	-98	1	40*	-28	-35
CCN(CC)S(=O)(=O)c1ccc(OCC(=O)NC2CCS(=O)(=O)C2)c([N+](=O)[O-])c1 (stereo not given)	3	0	-3	-3	·	·
